Measurements reported in the RNAGym collection of RNA variant scans (doi:10.1126/science.aae0568).
This sample holds only a part of the variants without activity.

B1: tRNA (parent)
chain: GUUCCGUUGGCGUAAUGGUAACGCGUCUCCCUCCUAAGGAGAAGACUGCGGGUUCGAGUCCCGUACGGAACG

Variants of: B1
Assay: yeast fitness relative to wild type (ratio to wild type); higher = fitter; tRNA-Arg(CCU), competitive growth, 37 C, YPD
Outline: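 Amplicons of the tRNA-Arg(CCU) gene were sequenced, 100-nucleotide paired-end, from the start population and from each end population of a pooled yeast competition. The competition, in six parallel replicates, lasted 24 hours in YPD at 37°C. Fitness relative to wild type was calculated from changes in genotype frequencies. Genotypes had to have ≥ 100 starting reads, and estimates < 0.5 were set to 0.5.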

Going from G10A A20U to G10A A20U A45U C55U A70C, the yeast fitness falls from 0.786 to 0.576.

G10A A20U C30A C62U and G10A A20U C30U G56A A65G C66A G68C cannot be ordered by yeast fitness: at most 0.5 for the first, at most 0.5 for the second.

Compared with G10A A20U U35C G48C C60A, G10A A21C is higher in yeast fitness: at most 0.5 for the first, 0.693 for the second.

G10A A21C A57U and G10A A21C C22A G25C G38A U59A C60U cannot be ordered by yeast fitness: at most 0.5 for the first, at most 0.5 for the second.

G10A A21C C24A A65C G68C and G10A A21C C61G U64C cannot be ordered by yeast fitness: at most 0.5 for the first, at most 0.5 for the second.

Compared with G10A A21C C66U, G10A A21C G52C is lower in yeast fitness: 0.531 for the first, at most 0.5 for the second.

Compared with G10A A21G, G10A A21G A40U is lower in yeast fitness: 0.878 for the first, 0.558 for the second.

Compared with G10A A21G A65C, G10A A21G A65U A69C is higher in yeast fitness: 0.545 for the first, 0.777 for the second.

G10A A21G C22A C31A A40G C46G and G10A A21G C22U C55U cannot be ordered by yeast fitness: at most 0.5 for the first, at most 0.5 for the second.

G10A A21G C24A C66U and G10A A21G C27U A40U cannot be ordered by yeast fitness: at most 0.5 for the first, at most 0.5 for the second.

G10A A21G C29A U53C C61G G67A A69C and G10A A21G C30A A42C cannot be ordered by yeast fitness: at most 0.5 for the first, at most 0.5 for the second.

First: G10A A21G G67C
Second: G10A A21U
The yeast fitness of the first is higher: 0.617 for the first, 0.609 for the second.

G10A A21U A43U A45U G50C and G10A A21U A70C cannot be ordered by yeast fitness: at most 0.5 for the first, at most 0.5 for the second.

G10A A21U C27U C49A U64C and G10A A36C A37G C49A cannot be ordered by yeast fitness: at most 0.5 for the first, at most 0.5 for the second.

First: G10A A36C A42U
Second: G10A A36C A43U
The yeast fitness of the first is lower: 0.557 for the first, 0.573 for the second.

Compared with G10A A36C A45C, G10A A36C A45C A70U is lower in yeast fitness: 0.634 for the first, at most 0.5 for the second.

G10A A36C C66U and G10A A36G A65U cannot be ordered by yeast fitness: at most 0.5 for the first, at most 0.5 for the second.

G10A A36G G38C and G10A A36G U59C A70G cannot be ordered by yeast fitness: at most 0.5 for the first, at most 0.5 for the second.

First: G10A A36U
Second: G10A A36U A43G
The yeast fitness of the first is lower: 0.596 for the first, 0.607 for the second.

Going from G10A A37C to G10A A37C A42G, the yeast fitness falls from 0.741 to at most 0.5.

First: G10A A37G
Second: G10A A37U
The yeast fitness of the first is lower: 0.551 for the first, 0.622 for the second.

G10A A37U A65U and G10A A37U G39A A57U cannot be ordered by yeast fitness: at most 0.5 for the first, at most 0.5 for the second.

Going from G10A A40C to G10A A40U G52C, the yeast fitness falls from 0.771 to at most 0.5.

First: G10A A42G A65G
Second: G10A A42U
The yeast fitness of the first is lower: at most 0.5 for the first, 0.805 for the second.

Compared with G10A A42U U59A, G10A A43C is higher in yeast fitness: at most 0.5 for the first, 0.811 for the second.

Compared with G10A A43G, G10A A43G G50A is lower in yeast fitness: 0.65 for the first, 0.573 for the second.

G10A A43G G52C U53C G63C and G10A A43G G56U A69G cannot be ordered by yeast fitness: at most 0.5 for the first, at most 0.5 for the second.

Compared with G10A A43U A69C, G10A A45C is lower in yeast fitness: 0.887 for the first, 0.66 for the second.

Going from G10A A45C C49U to G10A A45U, the yeast fitness rises from 0.652 to 0.673.

G10A A45U G48A and G10A A45U U53G A65C cannot be ordered by yeast fitness: at most 0.5 for the first, at most 0.5 for the second.

Going from G10A A57C C66G to G10A A57G, the yeast fitness rises from at most 0.5 to 0.852.

Going from G10A A57U to G10A A57U A65C A70G, the yeast fitness falls from 0.607 to at most 0.5.

Going from G10A A57U A65U to G10A A57U U59A A65C, the yeast fitness rises from at most 0.5 to 0.561.

Compared with G10A A57U U59C, G10A A65C is higher in yeast fitness: at most 0.5 for the first, 0.786 for the second.

Going from G10A A65G A70C to G10A A65U, the yeast fitness rises from 0.65 to 0.788.

Going from G10A A65U G68A to G10A A69C, the yeast fitness rises from at most 0.5 to 0.858.

Compared with G10A A69C A70C, G10A A69G is higher in yeast fitness: at most 0.5 for the first, 0.641 for the second.

First: G10A A69U
Second: G10A A70C
The yeast fitness of the first is lower: 0.732 for the first, 0.856 for the second.

Compared with G10A A70U, G10A C11A A14G A15G G38A is lower in yeast fitness: 0.894 for the first, at most 0.5 for the second.

G10A C11A A15C C24A and G10A C11A A15C C24A C34A C46G G51A cannot be ordered by yeast fitness: at most 0.5 for the first, at most 0.5 for the second.

Compared with G10A C11A A20U C66G, G10A C11G is higher in yeast fitness: at most 0.5 for the first, 0.565 for the second.

G10A C11G C31U A37C and G10A C11G G44A C49G A65U cannot be ordered by yeast fitness: at most 0.5 for the first, at most 0.5 for the second.

First: G10A C11U
Second: G10A C11U A15G C30U U47C C61G A69C
The yeast fitness of the first is higher: 0.777 for the first, at most 0.5 for the second.

First: G10A C11U A36G G67C
Second: G10A C11U C24A C55G
The yeast fitness of the first is lower: 0.572 for the first, 0.595 for the second.

G10A C11U C29A C34A G44A A69C and G10A C11U U35A C61U cannot be ordered by yeast fitness: at most 0.5 for the first, at most 0.5 for the second.

First: G10A C22A A43G C55A
Second: G10A C22G C27U G56A C66G
The yeast fitness of the first is lower: at most 0.5 for the first, 0.504 for the second.

Going from G10A C22G G58C to G10A C22U, the yeast fitness rises from at most 0.5 to 0.647.

G10A C22U A70U and G10A C22U C27U C33U A43U U54C cannot be ordered by yeast fitness: at most 0.5 for the first, at most 0.5 for the second.

G10A C22U G56C A70U and G10A C22U G68A cannot be ordered by yeast fitness: at most 0.5 for the first, at most 0.5 for the second.

G10A C22U U47C G68A and G10A C24A A43C cannot be ordered by yeast fitness: at most 0.5 for the first, at most 0.5 for the second.

G10A C24A A43U G48A and G10A C24A C29G U35A A36U cannot be ordered by yeast fitness: at most 0.5 for the first, at most 0.5 for the second.

Going from G10A C24A C30A C31G A43U U54G C62G to G10A C24A C33U A57U U59G, the yeast fitness falls from 0.544 to at most 0.5.

G10A C24A C49G G58C and G10A C24A C62U cannot be ordered by yeast fitness: at most 0.5 for the first, at most 0.5 for the second.

G10A C24A G52U and G10A C24A G56C cannot be ordered by yeast fitness: at most 0.5 for the first, at most 0.5 for the second.

Compared with G10A C24G, G10A C24G C34U G63C is lower in yeast fitness: 0.517 for the first, at most 0.5 for the second.

Going from G10A C24G G39C C66U to G10A C24G G68A, the yeast fitness rises from at most 0.5 to 0.735.

Going from G10A C24U to G10A C24U A36C, the yeast fitness falls from 0.977 to at most 0.5.

Going from G10A C24U C49U to G10A C24U C55U C66U, the yeast fitness falls from 0.53 to 0.52.

Compared with G10A C24U C60U, G10A C27A A36U A37U G48C C61G A69U is higher in yeast fitness: at most 0.5 for the first, 0.576 for the second.

Going from G10A C27A A37U G52A U54C G56C A57G to G10A C27G, the yeast fitness rises from at most 0.5 to 0.551.

G10A C27G C33G G41C A65G G68A and G10A C27G C60A cannot be ordered by yeast fitness: at most 0.5 for the first, at most 0.5 for the second.

Going from G10A C27G G38A A42G to G10A C27U, the yeast fitness rises from 0.661 to 0.817.

Going from G10A C29A to G10A C29A A45U, the yeast fitness falls from 0.574 to at most 0.5.

First: G10A C29A A57C U59A
Second: G10A C29A C34G A43C
The yeast fitness of the first is lower: at most 0.5 for the first, 0.68 for the second.

Going from G10A C29A C66U G67U G68A to G10A C29A U35A G56A G67C, the yeast fitness falls from 0.56 to at most 0.5.

G10A C29G A43U U53G and G10A C29G C34G cannot be ordered by yeast fitness: at most 0.5 for the first, at most 0.5 for the second.

G10A C29G G39C and G10A C29G U53A G56C C62G cannot be ordered by yeast fitness: at most 0.5 for the first, at most 0.5 for the second.

G10A C29U C30G C34A and G10A C29U G44C cannot be ordered by yeast fitness: at most 0.5 for the first, at most 0.5 for the second.

First: G10A C30A
Second: G10A C30A A42G A43U
The yeast fitness of the first is higher: 0.64 for the first, at most 0.5 for the second.

G10A C30A C31G A69G and G10A C30A C55A G58A cannot be ordered by yeast fitness: at most 0.5 for the first, at most 0.5 for the second.

First: G10A C30A C62A
Second: G10A C30A G48A
The yeast fitness of the first is lower: at most 0.5 for the first, 0.559 for the second.

First: G10A C30G
Second: G10A C30G C46U
The yeast fitness of the first is higher: 0.511 for the first, at most 0.5 for the second.

First: G10A C30G G68A
Second: G10A C30U
The yeast fitness of the first is lower: at most 0.5 for the first, 0.748 for the second.

Going from G10A C30U C33G to G10A C30U C33G U64C, the yeast fitness rises from 0.538 to 0.662.

G10A C30U C34U A42G A57C and G10A C30U C34U A42G A69C A70G cannot be ordered by yeast fitness: at most 0.5 for the first, at most 0.5 for the second.

Compared with G10A C30U C60G C66U, G10A C30U G41A A69C is higher in yeast fitness: at most 0.5 for the first, 0.548 for the second.

G10A C30U U47A and G10A C31A G38C G44A A65G cannot be ordered by yeast fitness: at most 0.5 for the first, at most 0.5 for the second.

G10A C31A G41C and G10A C31A U32C G41C cannot be ordered by yeast fitness: at most 0.5 for the first, at most 0.5 for the second.

Compared with G10A C31G, G10A C31G G44A G56C is lower in yeast fitness: 0.651 for the first, at most 0.5 for the second.

Compared with G10A C31U A37G, G10A C31U C34A A40G A65U is lower in yeast fitness: 0.796 for the first, at most 0.5 for the second.

First: G10A C31U C34A A40G U59A
Second: G10A C33G A43G G58A G67A A69U
The yeast fitness of the first is higher: 0.596 for the first, 0.543 for the second.

G10A C33U A40G C55G A65C and G10A C33U A45U G48C U64A cannot be ordered by yeast fitness: at most 0.5 for the first, at most 0.5 for the second.

G10A C33U A45U G48C U64A A70U and G10A C33U A65U cannot be ordered by yeast fitness: at most 0.5 for the first, at most 0.5 for the second.

With G10A C33U U59C the yeast fitness was at most 0.5.
